Laboratory results: ChEMBL document CHEMBL1154610, “Discovery and preclinical evaluation of [4-[[1-(3-fluorophenyl)methyl]-1H-indazol-5-ylamino]-5-methylpyrrolo[2,1-f][1,2,4]triazin-6-yl]carbamic acid, (3S)-3-morpholinylmethyl ester (BMS-599626), a selective and orally efficacious inhibitor of human epidermal growth factor receptor 1 and 2 kinases” (J Med Chem, 2009)
Calls of active or inactive are those of the source. No cut-off for these calls is given here.

Tests used:
[1] = Protein binding in dog plasma at 10 uM by equilibrium dialysis; format: ADME, cell-free, Canis lupus familiaris; conditions: read-out: PPB (converted)
[2] = AUC (0 to 24 hrs) in rat at 10 mg/kg, po; format: ADME, organism-based; parameters: time < 24 hr, dose 10 mg/kg, route oral; conditions: plasma
L2987 [3] = assay: Antitumor activity against human L2987 cells xenografted in athymic mouse at 180 mg/kg, po qd for 14 days; format: functional; conditions: L2987, 336 h, read-out: TGI
Outline: (§1)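 Xenograft-bearing mice dosed orally once daily in propylene glycol/Tween80/water (40:10:50). TGI taken as percent tumor growth inhibition during treatment; significance from mean tumor weight at end of treatment; body weight loss and morbidity monitored.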

[4] = target: Receptor tyrosine-protein kinase erbB-2 (Homo sapiens, UniProt P04626); assay: Inhibition of human recombinant HER2 expressed in Sf9 cells by liquid scintillation counting
[5] = Clearance in mouse at 25 mg/kg, iv; format: ADME, organism-based; parameters: dose 25 mg/kg, route intravenous; conditions: in vivo
[6] = Volume of distribution at steady state in mouse at 25 mg/kg, iv; format: ADME, organism-based; parameters: dose 25 mg/kg, route intravenous; conditions: in vivo, read-out: Vdss
Outline: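 Mouse PK, average of three animals. Solution formulation in PG/Tween80/water (40:10:50), given orally at 120 mg/kg or iv at 25 mg/kg. Tmax taken from the oral arm; Vss taken from the iv arm.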

[7] = target: T1, Epidermal growth factor receptor and ErbB2 (HER1 and HER2) (Homo sapiens) (UniProt P04626+P00533); assay: Inhibition of HER1/HER2-mediated MAPK phosphorylation in human GEO cells by Western blot; format: cell-based
[8] = Oral bioavailability in dog at 25 mg/kg; format: ADME, organism-based, Canis lupus familiaris; conditions: in vivo
[9] = AUC (0 to 4 hrs) in BALB/c mouse at 50 mg/kg, po; format: ADME, organism-based; parameters: time < 4 hr, dose 50 mg/kg, route oral; conditions: plasma
NCI-N87 [10] = assay: Antitumor activity against human NCI-N87 cells xenografted in athymic mouse at 60 mg/kg, po qd for 21 days; format: functional; conditions: NCI-N87, 504 h, read-out: TGI; outline: as §1
Cytochrome P450 2C19 = Cytochrome P450 2C19 (Homo sapiens, UniProt P33261); assay: Inhibition of human CYP2C19; format: ADME
[11] = Cmax in BALB/c mouse at 50 mg/kg, po; format: ADME, organism-based; parameters: dose 50 mg/kg, route oral; conditions: in vivo
[12] = target: T1, Epidermal growth factor receptor and ErbB2 (HER1 and HER2) (Homo sapiens); assay: Inhibition of epidermal growth factor-induced HER1/HER2 heterodimer formation in human AU565 cells at 1 uM by immunoprecipitation; format: cell-based
[13] = Half life in rat plasma at 10 mg/kg, po; format: ADME, organism-based; parameters: dose 10 mg/kg, route oral
[14] = Tmax in dog at 25 mg/kg, po; format: ADME, organism-based, Canis lupus familiaris; parameters: dose 25 mg/kg, route oral; conditions: in vivo
Outline: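 Dog PK, average of two animals. Compound dosed as a PEG400/Tween80/water (50:0.1:50) solution, orally at 25 mg/kg and iv at 1.5 mg/kg. Oral data give Tmax; iv data give Vss.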

[15] = Metabolic stability in mouse liver microsomes assessed per mg of protein at 10 uM after 10 mins; format: ADME, Microsome
Outline: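 Mouse liver microsomes incubated with compound at 10 µM for 10 min; metabolic rate expressed as nmol/min/mg protein.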

[16] = Oral bioavailability in cynomolgus monkey at 5 mg/kg; format: ADME, organism-based, Macaca fascicularis; conditions: in vivo
[17] = target: Epidermal growth factor receptor (Homo sapiens, UniProt P00533); assay: Inhibition of human recombinant HER1 expressed in Sf9 cells by liquid scintillation counting
[18] = Effect on action potential parameters in rabbit purkinje fiber up to 30 uM; format: ADME, tissue-based, Oryctolagus cuniculus
NCI-N87 [19] = assay: Antiproliferative activity against human NCI-N87 cells after 72 hrs by MTT assay; format: functional, cell-based; conditions: NCI-N87, 72 h
[20] = Half life in dog plasma at 25 mg/kg, po; format: ADME, organism-based, Canis lupus familiaris; parameters: dose 25 mg/kg, route oral
[21] = AUC (0 to 24 hrs) in mouse at 120 mg/kg, po; format: ADME, organism-based; parameters: time < 24 hr, dose 120 mg/kg, route oral; conditions: plasma
Outline: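 Mice were dosed orally at 120 mg/kg as a solution in PG/Tween80/water (40:10:50).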

[22] = Antitumor activity against human GEO cells xenografted in athymic mouse at 60 mg/kg, po qd for 14 days; format: functional; conditions: 336 h, read-out: TGI; outline: as §1
L2987 [23] = assay: Antitumor activity against human L2987 cells xenografted in athymic mouse at 60 mg/kg, po qd for 14 days; format: functional; conditions: L2987, 336 h, read-out: TGI; outline: as §1
[24] = Protein binding in mouse plasma at 10 uM by equilibrium dialysis; format: ADME, cell-free; conditions: read-out: PPB (converted)
[25] = Cmax in dog at 25 mg/kg, po; format: ADME, organism-based, Canis lupus familiaris; parameters: dose 25 mg/kg, route oral; conditions: in vivo
NCI-N87 [26] = assay: Antitumor activity against human NCI-N87 cells xenografted in athymic mouse at 180 mg/kg, po qd for 21 days; format: functional; conditions: NCI-N87, 504 h, read-out: TGI; outline: as §1
[27] = Half life in mouse plasma at 120 mg/kg, po; format: ADME, organism-based; parameters: dose 120 mg/kg, route oral
[28] = Clearance in cynomolgus monkey at 5 mg/kg, iv; format: ADME, organism-based, Macaca fascicularis; parameters: dose 5 mg/kg, route intravenous; conditions: in vivo
[29] = AUC (0 to 24 hrs) in cynomolgus monkey at 5 mg/kg, po; format: ADME, organism-based, Macaca fascicularis; parameters: time < 24 hr, dose 5 mg/kg, route oral; conditions: plasma
Outline: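 Monkeys were dosed orally at 5 mg/kg as a solution in PEG400/Tween80/water (50:0.1:50).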

[30] = Volume of distribution at steady state in rat at 2.5 mg/kg, iv; format: ADME, organism-based; parameters: dose 2.5 mg/kg, route intravenous; conditions: in vivo, read-out: Vdss
Outline: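 Rat PK, average of three animals. Solution formulation in PEG400/Tween80/water (50:0.1:50), given orally at 10 mg/kg or iv at 2.5 mg/kg. Tmax comes from oral dosing; Vss comes from iv dosing.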

[31] = Half life in cynomolgus monkey plasma at 5 mg/kg, po; format: ADME, organism-based, Macaca fascicularis; parameters: dose 5 mg/kg, route oral
L2987 [32] = assay: Antitumor activity against human L2987 cells xenografted in athymic mouse at 30 mg/kg, po qd for 14 days; format: functional; conditions: L2987, 336 h, read-out: TGI; outline: as §1
[33] = Oral bioavailability in rat at 10 mg/kg; format: ADME, organism-based; conditions: in vivo
[34] = Antitumor activity against human KPL4 cells xenografted in athymic mouse at 60 mg/kg, po qd for 21 days; format: functional; conditions: KPL4, 504 h, read-out: TGI; outline: as §1
[35] = Mean residence time in dog at 1.5 mg/kg, iv; format: ADME, organism-based, Canis lupus familiaris; parameters: dose 1.5 mg/kg, route intravenous; conditions: in vivo
[36] = Mean residence time in rat at 2.5 mg/kg, iv; format: ADME, organism-based; parameters: dose 2.5 mg/kg, route intravenous; conditions: in vivo
[37] = Protein binding in cynomolgus monkey plasma at 10 uM by equilibrium dialysis; format: ADME, cell-free, Macaca fascicularis; conditions: read-out: PPB (converted)
Mus musculus = assay: Plasma concentration in BALB/c mouse at 50 mg/kg, po; format: ADME, organism-based; parameters: dose 50 mg/kg, route oral; conditions: in vivo
Outline: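 Compound given orally at 50 mg/kg as a solution in PEG400/Tween80/water (40:10:50) to three Balb/C mice. Plasma sampled over 4 h after dosing; AUC(0-4h), Cmax and 4 h concentration reported.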

Cytochrome P450 2D6 = Cytochrome P450 2D6 (Homo sapiens, UniProt P10635); assay: Inhibition of human CYP2D6; format: ADME
[38] = Tmax in cynomolgus monkey at 5 mg/kg, po; format: ADME, organism-based, Macaca fascicularis; parameters: dose 5 mg/kg, route oral; conditions: in vivo
Outline: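 Monkey PK, mean of two animals. Compound given as a solution in PEG400/Tween80/water (50:0.1:50), 5 mg/kg both orally and iv. Tmax from the oral route; steady-state volume of distribution from the iv route.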

[39] = target: Receptor tyrosine-protein kinase erbB-4 (Homo sapiens, UniProt Q15303); assay: Inhibition of human recombinant HER4 expressed in Sf9 cells by liquid scintillation counting
[40] = target: Voltage-gated inwardly rectifying potassium channel KCNH2 (Homo sapiens, UniProt Q12809); assay: Inhibition of human ERG expressed in HEK cells; format: cell-based, HEK293
[41] = AUC (0 to 24 hrs) in dog at 25 mg/kg, po; format: ADME, organism-based, Canis lupus familiaris; parameters: time < 24 hr, dose 25 mg/kg, route oral; conditions: plasma

Epidermal growth factor receptor, sequence (P00533 whole entry): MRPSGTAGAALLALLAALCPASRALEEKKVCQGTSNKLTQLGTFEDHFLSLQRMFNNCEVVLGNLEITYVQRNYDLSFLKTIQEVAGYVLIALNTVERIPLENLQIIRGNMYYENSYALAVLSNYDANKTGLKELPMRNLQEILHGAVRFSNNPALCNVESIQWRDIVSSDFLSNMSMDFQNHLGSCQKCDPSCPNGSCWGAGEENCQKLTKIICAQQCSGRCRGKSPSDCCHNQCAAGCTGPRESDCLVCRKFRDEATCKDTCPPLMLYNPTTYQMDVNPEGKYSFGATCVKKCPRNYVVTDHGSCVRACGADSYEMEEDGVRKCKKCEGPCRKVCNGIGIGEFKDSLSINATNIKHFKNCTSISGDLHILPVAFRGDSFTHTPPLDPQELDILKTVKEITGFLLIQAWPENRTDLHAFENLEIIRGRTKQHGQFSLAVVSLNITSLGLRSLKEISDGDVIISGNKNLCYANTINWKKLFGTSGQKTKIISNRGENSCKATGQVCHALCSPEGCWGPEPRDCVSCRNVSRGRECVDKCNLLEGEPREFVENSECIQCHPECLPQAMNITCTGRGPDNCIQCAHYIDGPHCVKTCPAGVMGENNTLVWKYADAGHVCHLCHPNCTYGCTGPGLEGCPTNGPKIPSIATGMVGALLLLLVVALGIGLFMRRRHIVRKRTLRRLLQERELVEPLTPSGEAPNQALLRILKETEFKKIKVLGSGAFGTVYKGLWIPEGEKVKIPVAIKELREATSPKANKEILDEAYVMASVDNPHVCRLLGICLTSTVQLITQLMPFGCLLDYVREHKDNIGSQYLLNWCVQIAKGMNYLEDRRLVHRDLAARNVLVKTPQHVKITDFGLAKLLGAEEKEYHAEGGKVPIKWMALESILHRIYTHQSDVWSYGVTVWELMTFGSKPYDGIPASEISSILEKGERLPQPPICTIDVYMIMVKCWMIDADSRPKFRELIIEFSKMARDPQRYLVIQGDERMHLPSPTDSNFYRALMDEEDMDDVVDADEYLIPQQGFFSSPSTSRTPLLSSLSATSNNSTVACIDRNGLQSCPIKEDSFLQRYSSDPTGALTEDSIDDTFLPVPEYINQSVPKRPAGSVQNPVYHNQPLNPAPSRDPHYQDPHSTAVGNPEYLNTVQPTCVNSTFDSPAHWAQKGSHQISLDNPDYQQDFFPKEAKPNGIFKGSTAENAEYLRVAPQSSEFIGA
Cytochrome P450 2C19, sequence (P33261 whole entry): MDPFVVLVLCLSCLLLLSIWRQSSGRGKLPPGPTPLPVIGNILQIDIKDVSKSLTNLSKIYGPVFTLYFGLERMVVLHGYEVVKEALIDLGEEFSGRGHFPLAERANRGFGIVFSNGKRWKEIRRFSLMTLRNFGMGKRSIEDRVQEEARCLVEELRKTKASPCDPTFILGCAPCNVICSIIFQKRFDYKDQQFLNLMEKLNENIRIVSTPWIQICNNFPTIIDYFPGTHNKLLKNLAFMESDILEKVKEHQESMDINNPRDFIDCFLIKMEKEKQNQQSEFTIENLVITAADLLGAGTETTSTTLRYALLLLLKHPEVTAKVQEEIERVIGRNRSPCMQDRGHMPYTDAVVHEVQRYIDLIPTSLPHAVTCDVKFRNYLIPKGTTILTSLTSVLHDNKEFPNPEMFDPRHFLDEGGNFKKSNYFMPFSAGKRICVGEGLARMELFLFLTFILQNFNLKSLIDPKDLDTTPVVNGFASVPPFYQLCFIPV
Voltage-gated inwardly rectifying potassium channel KCNH2, sequence (Q12809 whole entry): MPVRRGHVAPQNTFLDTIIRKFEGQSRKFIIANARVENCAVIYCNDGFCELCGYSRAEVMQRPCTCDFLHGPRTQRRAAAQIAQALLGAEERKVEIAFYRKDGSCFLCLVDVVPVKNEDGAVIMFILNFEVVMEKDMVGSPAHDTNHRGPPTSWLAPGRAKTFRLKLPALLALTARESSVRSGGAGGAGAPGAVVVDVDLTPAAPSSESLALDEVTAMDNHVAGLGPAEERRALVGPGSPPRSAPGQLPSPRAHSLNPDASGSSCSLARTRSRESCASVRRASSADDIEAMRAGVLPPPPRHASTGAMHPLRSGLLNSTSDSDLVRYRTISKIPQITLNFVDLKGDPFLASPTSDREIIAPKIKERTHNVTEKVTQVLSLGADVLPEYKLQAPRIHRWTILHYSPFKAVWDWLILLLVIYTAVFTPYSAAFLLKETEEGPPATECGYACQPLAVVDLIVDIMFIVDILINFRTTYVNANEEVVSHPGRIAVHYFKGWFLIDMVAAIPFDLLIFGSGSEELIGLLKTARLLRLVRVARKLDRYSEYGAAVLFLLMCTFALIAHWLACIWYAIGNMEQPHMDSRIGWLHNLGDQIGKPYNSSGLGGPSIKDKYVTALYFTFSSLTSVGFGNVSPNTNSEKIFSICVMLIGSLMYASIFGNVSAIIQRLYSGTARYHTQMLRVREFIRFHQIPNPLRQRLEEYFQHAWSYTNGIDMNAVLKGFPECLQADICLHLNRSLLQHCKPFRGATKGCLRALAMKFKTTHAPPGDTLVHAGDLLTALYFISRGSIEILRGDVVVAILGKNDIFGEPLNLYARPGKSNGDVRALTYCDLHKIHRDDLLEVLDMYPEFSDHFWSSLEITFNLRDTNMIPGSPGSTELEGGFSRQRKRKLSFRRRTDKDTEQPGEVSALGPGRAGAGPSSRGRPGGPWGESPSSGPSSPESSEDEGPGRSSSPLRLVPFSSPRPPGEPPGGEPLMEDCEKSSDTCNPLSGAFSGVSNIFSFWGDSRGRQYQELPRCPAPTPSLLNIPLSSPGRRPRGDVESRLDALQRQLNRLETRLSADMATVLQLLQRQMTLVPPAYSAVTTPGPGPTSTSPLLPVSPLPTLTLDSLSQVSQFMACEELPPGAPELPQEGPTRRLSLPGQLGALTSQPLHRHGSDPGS
Receptor tyrosine-protein kinase erbB-4, sequence (Q15303 whole entry): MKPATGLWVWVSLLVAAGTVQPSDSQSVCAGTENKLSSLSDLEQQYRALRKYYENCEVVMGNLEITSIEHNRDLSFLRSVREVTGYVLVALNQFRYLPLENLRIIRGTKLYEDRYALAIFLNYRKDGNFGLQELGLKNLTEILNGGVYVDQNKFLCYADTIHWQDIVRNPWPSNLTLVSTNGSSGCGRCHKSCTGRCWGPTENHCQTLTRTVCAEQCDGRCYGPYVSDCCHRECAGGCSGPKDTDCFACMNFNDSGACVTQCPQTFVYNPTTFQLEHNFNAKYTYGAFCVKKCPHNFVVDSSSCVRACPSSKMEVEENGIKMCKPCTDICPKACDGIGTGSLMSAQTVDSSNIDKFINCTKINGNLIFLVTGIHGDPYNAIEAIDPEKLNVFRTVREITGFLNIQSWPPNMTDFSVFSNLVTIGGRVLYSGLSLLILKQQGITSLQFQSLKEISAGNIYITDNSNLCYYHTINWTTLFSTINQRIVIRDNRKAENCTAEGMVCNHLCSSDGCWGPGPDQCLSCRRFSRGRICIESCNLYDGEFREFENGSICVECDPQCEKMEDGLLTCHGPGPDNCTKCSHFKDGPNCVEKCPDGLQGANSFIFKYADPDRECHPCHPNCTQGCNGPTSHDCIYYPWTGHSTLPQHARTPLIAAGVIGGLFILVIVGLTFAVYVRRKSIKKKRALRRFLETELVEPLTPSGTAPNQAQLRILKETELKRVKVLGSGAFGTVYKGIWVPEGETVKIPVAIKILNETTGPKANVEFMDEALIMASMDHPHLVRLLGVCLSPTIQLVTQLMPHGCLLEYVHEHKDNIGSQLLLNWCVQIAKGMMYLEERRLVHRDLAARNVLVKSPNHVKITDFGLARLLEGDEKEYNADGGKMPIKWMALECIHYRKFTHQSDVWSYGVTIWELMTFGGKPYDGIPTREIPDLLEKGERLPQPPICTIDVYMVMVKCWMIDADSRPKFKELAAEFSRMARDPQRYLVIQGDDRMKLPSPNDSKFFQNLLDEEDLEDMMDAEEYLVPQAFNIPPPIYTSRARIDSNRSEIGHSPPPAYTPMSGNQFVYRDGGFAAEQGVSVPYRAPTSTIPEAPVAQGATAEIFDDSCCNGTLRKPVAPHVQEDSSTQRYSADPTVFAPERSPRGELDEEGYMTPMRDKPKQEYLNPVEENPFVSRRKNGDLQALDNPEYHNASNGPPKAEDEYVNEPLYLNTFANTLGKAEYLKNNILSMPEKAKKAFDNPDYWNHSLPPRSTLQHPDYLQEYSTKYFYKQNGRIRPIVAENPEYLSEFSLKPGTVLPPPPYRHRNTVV
Cytochrome P450 2D6, sequence (P10635 whole entry): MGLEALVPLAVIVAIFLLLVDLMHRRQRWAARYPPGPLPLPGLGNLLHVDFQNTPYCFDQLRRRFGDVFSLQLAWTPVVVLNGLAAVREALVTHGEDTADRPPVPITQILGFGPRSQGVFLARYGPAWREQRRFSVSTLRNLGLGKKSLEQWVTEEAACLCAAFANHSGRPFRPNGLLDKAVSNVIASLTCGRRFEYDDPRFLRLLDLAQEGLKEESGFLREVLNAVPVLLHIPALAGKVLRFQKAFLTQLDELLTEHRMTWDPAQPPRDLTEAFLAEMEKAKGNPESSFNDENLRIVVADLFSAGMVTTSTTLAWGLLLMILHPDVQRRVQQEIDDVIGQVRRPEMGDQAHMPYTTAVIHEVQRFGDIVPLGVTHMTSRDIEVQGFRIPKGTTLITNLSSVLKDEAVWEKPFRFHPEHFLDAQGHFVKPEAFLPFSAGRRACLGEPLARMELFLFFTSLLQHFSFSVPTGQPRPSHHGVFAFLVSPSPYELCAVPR

In the case of Cc1c(NC(=O)OC[C@@H]2COCCN2)cn2ncnc(Nc3ccc4c(cnn4Cc4cccc(F)c4)c3)c12 [AC-480], the fraction unbound at 10 µM [1] is reported as 0.029, the AUC(0-t) at 24 h [2] is reported as 2.9 µM·h and the inhibition in vivo at 180 mg/kg (L2987 [3]) is reported as 99%. It also gave an IC50 [4] of 22 nM, a clearance [5] of 21.3 mL/min/kg and a Vd [6] of 4.7 L/kg. For the same molecule, the inhibition [7] was “Dose-dependent effect”, the bioavailability [8] was 49% and the AUC(0-t) at 4 h [9] was 13.3 µM·h. For the same molecule, the inhibition in vivo at 60 mg/kg (NCI-N87 [10]) was 39%, the IC50 (Cytochrome P450 2C19) was 10000 nM and the Cmax [11] was 4.1 µM. For the same molecule, the inhibition [12] was “Active”, the half-life [13] was 2.8 h and the Tmax [14] was 2.3 h. It also gave a Stability [15] of 0.02 nmol/min, a bioavailability [16] of 31% and an IC50 [17] of 32 nM. The Activity [18] was “Non-toxic”, the IC50 (NCI-N87 [19]) was 450 nM and the half-life [20] was 7.2 h. The AUC(0-t) at 24 h [21] was 147 µM·h, the inhibition in vivo at 60 mg/kg [22] was 39% and the inhibition in vivo at 60 mg/kg (L2987 [23]) was 58%. It also gave a fraction unbound at 10 µM [24] of 0.017, a Cmax [25] of 1.2 µM and an inhibition in vivo at 180 mg/kg (NCI-N87 [26]) of 71%. It also gave a half-life [27] of 2.7 h, a clearance [28] of 10.5 mL/min/kg and an AUC(0-t) at 24 h [29] of 3.6 µM·h. The Vd [30] was 5.7 L/kg, the half-life [31] was 5.7 h and the inhibition in vivo at 30 mg/kg (L2987 [32]) was less than 50%. For the same molecule, the bioavailability [33] was 40%, the inhibition in vivo at 60 mg/kg [34] was 61% and the MRT [35] was 6.9 h. For the same molecule, the MRT [36] was 2.8 h, the fraction unbound at 10 µM [37] was 0.031 and the concentration (Mus musculus) was 4.1 µM. It also gave an IC50 (Cytochrome P450 2D6) greater than 40000 nM, a Tmax [38] of 1.5 h and an IC50 [39] of 190 nM. The IC50 [40] was 4000 nM and the AUC(0-t) at 24 h [41] was 14 µM·h.
